Data set [1] can be described thus: Toxicity in african green monkey Vero cells after 72 hrs. Type of data set: cell-based. The conditions noted are these: African green monkey (Chlorocebus sabaeus). The essentials:
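Vero cells were cultured with compound for 72 h. The cytotoxic IC50 was derived by linear regression from Kc values at 2.5, 25 and 125 µM. Results are the average of three separate determinations.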

The subject of data set [2] is Trypanosoma cruzi. The experiment in a line: Antiparasitic activity against Trypanosoma cruzi in Vero cells assessed as reduction of trypomastigotes at 10 uM on day 8 relative to control. The data set is classed as functional. More on the design: scale not given: the % may be the effect or the level left. The essentials:
(§1)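 Vero cells (1 × 10^5) were grown for 2 days, then infected with 1 × 10^6 T. cruzi metacyclic forms, adding compound (10 µM) at the same time. Cultures were followed over days 1–8. Read-outs were % infected cells, mean amastigotes per infected cell, and trypomastigotes in the medium, each compared with an untreated control. Values are means of three separate experiments.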

Data set [3] concerns Trypanosoma cruzi. Put plainly: Inhibition of Iron superoxide dismutase in Trypanosoma cruzi epimastigotes at 2.5 uM.
The test system of data set [4] is Trypanosoma cruzi. The experiment in a line: Antiparasitic activity against Trypanosoma cruzi epimastigotes after 24 hrs. Type of data set: functional, organism-based. The essentials: (§2)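 Epimastigotes were cultured with compound at 2.5, 25 and 125 µM, and growth inhibition was read at 24, 48 or 72 h. IC50 was calculated by linear regression from Kc values at those concentrations. Results are the average of three separate determinations.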

The subject of data set [5] is Trypanosoma cruzi. Put plainly: Inhibition of Iron superoxide dismutase in Trypanosoma cruzi epimastigotes at 25 uM.
Data set [6] concerns the target Superoxide dismutase [Cu-Zn] (Homo sapiens) (UniProt P00441). Put plainly: inhibition of CuZn-SOD in human erythrocytes at 2.5 uM. The data set is classed as cell-based.
Data set [7] deals with Trypanosoma cruzi. The experiment in a line: Antiparasitic activity against Trypanosoma cruzi epimastigotes after 48 hrs. The data set is classed as functional, organism-based. The procedure, abridged: as §2
Data set [8] addresses Superoxide dismutase [Cu-Zn] (Homo sapiens) (UniProt P00441). Put plainly: inhibition of CuZn-SOD in human erythrocytes at 125 uM. Type of data set: cell-based.
For data set [9], the system named is Trypanosoma cruzi. Put plainly: Antiparasitic activity against Trypanosoma cruzi in Vero cells assessed as reduction of infection rate at 10 uM relative to control. More on the design: scale not given: the % may be the effect or the level left. The data set is classed as functional. The procedure, abridged:
as §1

The subject of data set [10] is Trypanosoma cruzi. The experiment in a line: Antiparasitic activity against Trypanosoma cruzi in Vero cells assessed as reduction of amastigotes at 10 uM on day 8 relative to control. Type of data set: functional. More on the design: scale not given: the % may be the effect or the level left. The procedure, abridged:
as §1

The target of data set [11] is Superoxide dismutase [Cu-Zn] (Homo sapiens) (UniProt P00441). Put plainly: inhibition of CuZn-SOD in human erythrocytes at 25 uM. The data set is classed as cell-based.
Data set [12] concerns Trypanosoma cruzi. Put plainly: Antiparasitic activity against Trypanosoma cruzi epimastigotes after 72 hrs. The data set is classed as functional, organism-based. The essentials: as §2
For data set [13], the system named is Trypanosoma cruzi. Put plainly: Inhibition of Iron superoxide dismutase in Trypanosoma cruzi epimastigotes at 125 uM.

A word on the IC50: it is the concentration at which inhibition is half-maximal. As a reminder, the inhibition is the change of the read-out against control, counted positive when it falls.

Each structure is given as a SMILES string.

Superoxide dismutase [Cu-Zn] (Homo sapiens), sequence (P00441 whole entry): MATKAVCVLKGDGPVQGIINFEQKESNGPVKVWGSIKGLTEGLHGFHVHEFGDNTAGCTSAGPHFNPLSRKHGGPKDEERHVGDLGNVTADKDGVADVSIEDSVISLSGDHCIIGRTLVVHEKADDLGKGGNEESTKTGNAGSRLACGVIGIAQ

Compound `c1ccc2cc3c(NCCc4cnc[nH]4)nnc(NCCc4cnc[nH]4)c3cc2c1` had an IC50 at 72 h in [1] of 88.7 µM.

For `c1ccc2cc3c(NCCCn4ccnc4)nnc(NCCCn4ccnc4)c3cc2c1`, the Activity was above 50% in data set [2], 84% in data set [9] and 44% in [10]. In addition, the inhibition in data set [3] turned out to be 32%; in data set [5] it was 42%; in [6], 2%; in [8], 18%; in [11] it was 12%; in data set [13] it was 100%. The IC50 in data set [4] is 53.4 µM; in [7], 34.8 µM; in [12], below 0.2 µM. In [1], it took 69.3 µM to reach half-maximal inhibition (IC50 at 72 h).

As to `Clc1nnc(NCCCn2ccnc2)c2cc3ccccc3cc12`, the inhibition in data set [3] worked out at 80%; in data set [5], 93%; in data set [6] it was 7%; in data set [8], 27%; in [11], 22%; in data set [13], 94%. The IC50 in [4] was 51 µM; in [7], 46.9 µM; in [12], 13.7 µM. Besides, the Activity in data set [9] worked out at 74%. In data set [1], this compound gave an IC50 at 72 h of 146 µM.

For the compound `c1ccc2cc3c(NCCc4c[nH]cn4)nnc(NCCc4c[nH]cn4)c3cc2c1`, the inhibition in data set [3] is 46%; in data set [5] it was 53%; in [6], 0%; in data set [8], 6%; in [11] it was 5%; in data set [13], 86%. In addition, the IC50 was 61.1 µM in [4], 35.1 µM in [7] and 14.2 µM in data set [12]. The Activity in [9] is given as above 50%.

As to `Clc1nnc(NCCc2c[nH]cn2)c2cc3ccccc3cc12`, the Activity in data set [2] is reported as above 50%; in data set [9] it was 81%; in data set [10], 55%. In addition, the inhibition was 50% in [3]; 91% in data set [5]; 0% in data set [6]; 11% in data set [8]; 0% in [11]; 100% in data set [13]. The IC50 is 108 µM in data set [4], 34.6 µM in data set [7] and below 0.3 µM in data set [12]. Further, 213 µM corresponded to half-maximal inhibition in [1] (IC50 at 72 h).

In data set [12], `O=C(Cn1ccnc1[N+](=O)[O-])NCc1ccccc1` [BENZNIDAZOLE] returned an IC50 of 15.8 µM.

(Values after ChEMBL document CHEMBL1142278, “Efficient inhibition of iron superoxide dismutase and of Trypanosoma cruzi growth by benzo[g]phthalazine derivatives functionalized with one or two imidazole rings” (J Med Chem, 2008).)
